Screening results as filed in PubChem BioAssay.
Compounds with a hit are over-represented: about 1.8% of the library has one in this group of screens.
Tn7 DDE FP: DD(E)-Tn7 binding inhibition, primary FP screen. P02675. FP displacement of FITC-Tn7 peptide from fibrin DD(E); 0% = median of compound wells per plate. inhibition, % at 8.3 µM. 370,000 tested, 0.13% active. AID 720508;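 active means inhibition above the mean of compounds falling within the control limits plus 3 SD of them, cut at about 14% in these data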;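 further: 0% = plate median of compound wells and 100% = 10 µM Aha-Tn7 peptide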
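Test system: human clot-derived fibrin DD(E) complex / Quantity: 2 µM final DD(E) protein / Incubation: 10 min plus 3 h, room temperature / Measured by: fluorescence polarization / Benchmarks: high control of 10 µM Aha-Tn7 peptide / Replicates: singlicate testing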
HTRA1 inhibitor: HTRA1 (human) protease inhibition; Q92743; recombinant HTRA1, FP-rhodamine activity-based probe, fluorescence polarization; inhibition, % at 5.96 µM; 340,000 tested, 0.5% active; AID 504803; in the data active means inhibition above about 36%;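 further: 0% = enzyme with DMSO and 100% = wells lacking enzyme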
Target sequence (Q92743 whole entry, looked up): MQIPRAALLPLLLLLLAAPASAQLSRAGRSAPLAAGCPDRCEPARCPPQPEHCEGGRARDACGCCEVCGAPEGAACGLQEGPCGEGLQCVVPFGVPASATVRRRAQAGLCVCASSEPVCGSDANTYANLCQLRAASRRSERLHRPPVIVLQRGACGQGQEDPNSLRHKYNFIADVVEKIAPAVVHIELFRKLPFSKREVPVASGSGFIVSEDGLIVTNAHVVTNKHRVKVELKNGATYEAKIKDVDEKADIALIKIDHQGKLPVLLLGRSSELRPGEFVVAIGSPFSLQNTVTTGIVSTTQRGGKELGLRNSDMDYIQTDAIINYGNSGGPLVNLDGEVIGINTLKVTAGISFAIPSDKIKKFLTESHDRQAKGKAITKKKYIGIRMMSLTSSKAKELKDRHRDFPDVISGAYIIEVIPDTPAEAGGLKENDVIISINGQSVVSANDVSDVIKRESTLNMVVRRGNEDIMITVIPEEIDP
SIAE primary: inhibitors of human sialic acid acetylesterase SIAE | 370,000 tested, 0.69% active | Q9HAT2 | SIAE FP-Rh probe binding, fluorescence polarization | inhibition, % at 9.66 µM;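 active means inhibition above a cutoff: mean of compounds within the control limits plus 3 SD of those, cut at about 17% in these data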;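 further: 0% = plate median of compound wells and 100% = probe without SIAE protein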
Tn6 DDE FP: inhibitors of Tn6 peptide binding to human fibrin DD(E); P02675; Fibrin DD(E) TRITC-Tn6 fluorescence polarization displacement; inhibition, % at 8.3 µM; 370,000 tested, 0.21% active; AID 720509;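 active means inhibition above a per-campaign cutoff: mean of compounds within control limits plus 3 SD, cut at about 15% in these data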;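 further: 0% = median of all compound wells on the plate and 100% = blocking peptide control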
mABHD4 FP: inhibits mouse alpha/beta hydrolase domain 4 | purified mABHD4, FP-Rh probe fluorescence polarization | inhibition, % at 8.92 µM | 370,000 tested, 0.54% active;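 active means inhibition exceeding the mean over every tested compound plus 3 SD, cut at about 30% in these data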;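 further: 0% = plate median of compound wells and 100% = S159A mutant with DMSO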
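Assay system: wild-type mouse ABHD4 protein; compound: single nominal dose of 8.92 µM, 0.89% DMSO final; schedule: 45 min + 60 min at 25 °C; measured by: FP readout, ex 525 nm / em 598 nm; evaluation: % inhibition of FP-Rh probe binding versus controls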
TCR CD3 inh: inhibitors of human TCR-CD3 interaction | TAMRA-labeled TCR probe fluorescence, biochemical | inhibition, % at 9.4 µM | 360,000 tested, 0.37% active | AID 651800; in the data active means inhibition above about 19%;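 further: recombinant mutant TCR 2C K166C tagged with TAMRA read by polarization; 0% = receptor in buffer alone and 100% = receptor with positive control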
mABHD4 conf: confirmation of mouse ABHD4 inhibitors; shares compounds with mABHD4 FP; purified mABHD4, FP-Rh probe fluorescence polarization; inhibition, % at 8.92 µM; 1,800 tested, 55% active; AID 720658;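 active means mean inhibition across replicates above the hit cutoff set in the primary screen, cut at about 30% in these data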;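 further: 0% = wild-type ABHD4 with DMSO and 100% = catalytically dead S159A mutant with DMSO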
* marks the source's active call; other numbers are inactive results; x = no result given.

SMILES	Tn7 DDE FP	HTRA1 inhibitor	SIAE primary	Tn6 DDE FP	mABHD4 FP	TCR CD3 inh	mABHD4 conf
COc1ccc2c(c1)Sc1ccccc1N2	7	19	1	6	41*	-1	20
Cc1ccc(-c2cc(-c3nnc(SCC(=O)Nc4ccccc4-c4ccccc4)n3N)[nH]n2)cc1	-11	x	-7	-2	-4	x	x
Oc1ccc(Br)cc1C=Nc1ccc(Cl)cc1	-5	-1	6	-5	-2	14	x
CC(CCc1ccc(O)cc1)NCCc1ccc(O)c(O)c1 (configuration not stated)	-1	32	8	-8	33*	-9	15
CC(=O)Nc1ccc(NC(=O)c2ccc(N(C)S(=O)(=O)c3ccc(C)cc3)cc2)cc1	-3	0	-4	3	-6	-1	x
COc1ccc2c(c1)CNC2CS(=O)(=O)NCc1ccc(F)cc1 (configuration not stated)	2	x	3	-2	2	x	x
Cn1cc(CN2CCC(C(O)c3cccs3)CC2)c(-c2ccccc2F)n1 (configuration not stated)	5	5	2	-6	48*	-9	2
O=C(C=Cc1ccco1)c1ccc([N+](=O)[O-])cc1	-4	2	10	-8	37*	5	5
O=C(CNc1cccc2ccccc12)N/N=C/C(Br)=C/c1ccccc1	6	22	7	-5	32*	3	3
C=CCN1[C@H](C#N)[C@@H](c2ccc(C#Cc3cccc(OC)c3)cc2)[C@H]1CO	5	x	5	-1	1	x	x
O=C(O)c1ccc(NS(=O)(=O)c2ccc3c(c2)C2C=CCC2C(c2ccccc2F)N3)cc1 (configuration not stated)	-3	22	6	-14	42*	-1	26
Oc1ccc(Cl)cc1Nc1nc(NCC2CCCO2)c2ccccc2n1 (configuration not stated)	1	6	3	2	35*	6	31*
CCN1CCCCC(NC(=O)c2cc(OC)c(OC)c(OC)c2)C1=O (configuration not stated)	6	x	-2	-1	-4	x	x
COc1cc(/C=C2/C(=O)NN(c3ccc(C)c(Cl)c3)C2=O)cc([N+](=O)[O-])c1O	5	30	-2	3	63*	-3	56*
C=CCN1[C@H](CC(C)C)COc2cc(N3CCCC3)ccc2S1(=O)=O	5	x	-1	-3	0	x	x
NS(=O)(=O)c1ccc(-c2ccc(/C=C3\NC(=S)NC3=O)o2)cc1	2	11	9	-4	39*	7	20
O=C1CCC[C@H]2C[C@H](NCc3ccccc3Cl)CC[C@]23CCCN13	1	x	1	5	2	x	x
C(=N\Nc1nc2ccccc2s1)/c1ccccn1	1	x	1	-1	37*	-2	40*
CCOC(=O)C1(Cc2ccccc2)CCN(Cc2ccc(C(F)(F)F)cc2)CC1	1	x	7	7	1	x	x
CCN(Cc1cn(Cc2ccc(C)cc2)nn1)S(=O)(=O)c1ccccc1Br	-2	x	2	0	0	x	x
O=C(CN1CCN(c2ccc(O)cc2)CC1)Nc1ccccc1C(=O)NCCc1ccccc1	-6	27	10	-10	32*	-6	21
NNC(=O)CP(=O)(c1ccccc1)c1ccccc1	7	4	0	-2	-3	6	x
COC(=O)[C@@]1(OC(C)=O)CC(OC(C)=O)[C@H](OC(C)=O)[C@H](OC(C)=O)C1Br (some centres not stated)	0	x	-2	6	-7	x	x
CCC(C)Sc1cc(-c2nc3cc(C)ccn3c2NC2CCCCC2)ccc1OC (configuration not stated)	-8	0	0	-6	31*	-1	67*
CC1CCCCC1N(C(=O)c1cc(C2CC2)on1)C1CCCCC1 (configuration not stated)	4	x	-1	1	1	x	x
SMILES	Tn7 DDE FP	HTRA1 inhibitor	SIAE primary	Tn6 DDE FP	mABHD4 FP	TCR CD3 inh	mABHD4 conf
Cc1nnc(Nc2ccc(O)cc2)[nH]c1=O	1	9	2	-8	43*	-6	24
O=C(NCC1COc2ccccc2O1)c1ccc(NC(=O)c2cccc(F)c2F)cc1 (configuration not stated)	-1	x	1	4	5	x	x
CCCCNC(=O)C[C@H]1C[C@@]2(C(=O)OC)C(=C[C@H](COCc3ccccc3)O[C@@H]2C)N(Cc2ccco2)C1=O	1	x	6	11	4	x	x
CC(C)NC(=O)c1sc(=S)n2c1[nH]c(=O)c1ccc(C(=O)NCCc3ccc(Cl)cc3)cc12	8	7	6	-5	10	-2	x
CCCCCCCCN1C(=O)[C@@H](CC(=O)NCc2ccc(C)o2)C[C@@]2(C(=O)OC)C1=C[C@H](COCc1ccccc1)O[C@@H]2C	2	x	5	3	5	x	x
CCC(C)C(=O)Nc1nnc(SCC(=O)NC(C)(C)C)s1 (configuration not stated)	4	0	-6	7	3	-3	x
C(#CC1=CCCCC1)CNCc1ccccc1	1	x	5	-4	7	x	x
COC(=O)[C@]12C[C@H](CC(=O)N3CCOCC3)C(=O)N(CCc3ccc(OC)c(OC)c3)C1=C[C@H](C1CCCC1)O[C@@H]2C	0	x	3	-1	5	x	x
CC(=O)Nc1sc2c(c1-c1nc3ccccc3s1)CCN(C(C)C)C2	x	-15	x	x	x	x	x
CCCCCCCN(c1ccccc1)[C@@H]1C[C@H]2CCCC(=O)N3CC[C@@H](C1)[C@@H]23	6	-14	5	-9	31*	-4	53*
Cc1ccc2c(c1)C1CS(=O)(=O)N(C3CCCC3)C(=O)N1C2 (configuration not stated)	-2	x	-4	1	5	x	x
O=C(NCCCO)c1ccc2nc(-c3ccco3)c(-c3ccco3)nc2c1	3	9	9	-4	37*	9	4
Cc1n[nH]c(=S)n(NC(=O)/C=C/C(=O)Nn2c(=S)[nH]nc(C)c2=O)c1=O	1	17	-5	2	38*	18	9
